Measured values collected from several papers.
Protocols differ between the studies behind these lines.
Effect on: cell growth or viability

CCc1ncn(CC(c2c[nH]c3ccc(C)cc23)c2c[nH]c3ccc(C)cc23)c1C(=O)OC  inhibition (DH82; MTS; 20 µM, 24 h): 6.1%
COc1ccc(NC(=O)c2c(Nc3ccccc3)sc(C#N)c2NC(=O)CNc2ccccc2[N+](=O)[O-])cc1  viability (HCT-116; SRB; 10 µM, 48 h): 72.7%
COc1ccc2occ(/C=C/c3cc(OC)c(OC)c(OC)c3)c(=O)c2c1  CC50 (HSC-2; MTT; 7 h): 20 µM
CCOC(=O)c1c(C)ncn1CC(c1cn(C)c2ccc([N+](=O)[O-])cc12)c1cn(C)c2ccc([N+](=O)[O-])cc12  inhibition (DH82; MTS; 200 µM, 72 h): 43%
FC1CCN(C2(CNCc3ccc(-c4ccccc4Cl)o3)COC2)C1 (stereo not drawn)  viability (U-87 MG; 30 µM, 48 h): 45.4%
Cc1ccc(C(=O)NCc2ccsc2)cc1C#Cc1cn(CCN(C)C)c2ncnc(N)c12  GI50 (32D): > 1 µM
Cc1cn(CC(c2cn(C)c3ccccc23)c2cn(C)c3ccccc23)nn1  inhibition (DH82; MTS; 20 µM, 24 h): 17.9%
COc1ccc(NCC(=O)Nc2c(C#N)sc(Nc3ccccc3)c2C(=O)Nc2ccc(OC)cc2)cc1  viability (HCT-116; SRB; 1 nM, 48 h): 99.5%
COc1ccc(-c2ccc(-c3ccc(C(=N)N)nc3)s2)cc1Cl  GI50 (EKVX; SRB): 1.79 µM
CC(C)Cc1nn(C)c(=O)c2c(SCCCO)n(Cc3cnc(Cl)c4ccccc34)cc12  EC50 (Raji; MTT; 96 h): 0.06 µM
Cc1ccc(C(=O)NCc2ccsc2)cc1C#Cc1cn(C2CCC2)c2ncnc(N)c12  GI50 (32D): > 1 µM
CC(C)Cc1nn(C)c(=O)c2c(SCCCO)n(Cc3cnc(NCCCCCN)c4ccccc34)cc12  EC50 (Raji; MTT; 96 h): 0.024 µM
COc1ccc2occ(/C=C/c3ccc(O)cc3)c(=O)c2c1  CC50 (HSC-2; MTT; 23 h): < 0.39 µM
Cc1ccc(C(=O)NCc2ccsc2)cc1C#Cc1cn(C2CCCC2)c2ncnc(N)c12  GI50 (32D): > 1 µM
COc1ccc(C=NNC(=O)c2sc(Nc3ccccc3)c(C(=O)Nc3ccc(OC)cc3)c2NC(C)=O)cc1  viability (HCT-116; SRB; 1 µM, 48 h): 59.4%
C=CC(=O)N1CCC[C@@H](n2nc(-c3ccc(Oc4ccccc4)cc3)c3c(N)ncnc32)C1  GI50 (DOHH-2; ATP luminescence; 72 h): 17 µM
COc1ccc(-c2ccc(-c3ccc(C(=N)N)nc3)s2)cc1  GI50 (EKVX; SRB): 1.7 µM
CC(C)Cc1nn(C)c(=O)c2c(SCCCO)n(Cc3cc(NCCCCCN)nc4ccccc34)cc12  EC50 (Raji; MTT; 96 h): 0.055 µM
COc1cccc(Oc2ccccc2NC(=O)CNC(=O)c2cccc3ccccc23)c1  GI50 (EKVX; SRB; 48 h): 1.29 µM
COc1ccc(NC(=O)c2c(Nc3ccccc3)sc(C(=O)NN=Cc3ccccc3)c2NC(C)=O)cc1  viability (HCT-116; SRB; 1 µM, 48 h): 77.3%
COc1ccc(/C=C/c2coc3ccc(OC)cc3c2=O)cc1  CC50 (HSC-2; MTT; 23 h): 2.6 µM
COc1ccc(NC(=O)c2c(Nc3ccccc3)sc(C(=O)NN=Cc3cc(OC)c(OC)c(OC)c3)c2NC(C)=O)cc1  viability (HCT-116; SRB; 1 µM, 48 h): 78.4%
c1ccc(-c2ccc(CNCC3(N4CCCC4)COC3)o2)cc1  viability (U-87 MG; 30 µM, 48 h): 0.534%
COc1ccc(NC(=O)c2c(Nc3ccccc3)sc(C#N)c2NC(=O)CNc2ccccc2Cl)cc1  viability (HCT-116; SRB; 10 nM, 48 h): 87.7%
Cc1ccc(C(=O)NCc2ccsc2)cc1C#Cc1cn(C)c2ncnc(N)c12  GI50 (32D): 0.106 µM
COc1ccc(NC(=O)c2c(Nc3ccccc3)sc(C(=O)NN=Cc3ccc(C)cc3)c2NC(C)=O)cc1  viability (HCT-116; SRB; 10 nM, 48 h): 90.2%
Cn1nnc2c(C(N)=O)ncn2c1=O  EC50 (AGS): 310 µM
